Experimental data from ChEMBL document CHEMBL3734696, “Discovery of novel 5-fluoro-N(2),N(4)-diphenylpyrimidine-2,4-diamines as potent inhibitors against CDK2 and CDK9” (Medchemcomm, 2015).

Legend:
[1] = Antiproliferative activity against human KBVIN cells after 3 days by SRB method; format: functional; details: 72 h
Outline: (§1)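 Freshly trypsinized cells seeded at 1500–7500 per well with compound added from DMSO-diluted stock. After 3 days, attached cells fixed with cold 50% TCA, stained with 0.4% SRB, and bound dye solubilized. Value is the mean of three independent determinations.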

[2] = Antiproliferative activity against human DU145 cells after 3 days by SRB method; format: functional; details: DU-145, 72 h; outline: as §1
A549 = experiment: Antiproliferative activity against human A549 cells after 3 days by SRB method; format: functional; details: A549, 72 h; outline: as §1
[3] = molecular target: Cyclin-dependent kinase 2/cyclin E1 (Homo sapiens, UniProt P24941); experiment: Inhibition of CDK2/cyclin E1 (unknown origin) expressed in Sf9 insect cells using UlightCFFKNIVTPRTPPPSQGK-amide substrate after 15 mins by […]
CDK9/cyclin T1 = CDK9/cyclin T1 (Homo sapiens, UniProt P50750); experiment: Inhibition of CDK9/Cyclin-T1 (unknown origin) using UlightCFFKNIVTPRTPPPSQGK-amide substrate after 90 mins by […]; format: protein-complex assay
[4] = Therapeutic index, ratio of IC50 for human MT4 cells to EC50 for Human immunodeficiency virus 1 NL 4-3; format: cell-based; details: read-out: Ratio IC50/EC50
[5] = system: Human immunodeficiency virus 1; experiment: Antiviral activity against Human immunodeficiency virus 1 NL 4-3 infected in MT4 cells measured on day 4 post infection by p24 assay; format: functional, organism-based; details: Human immunodeficiency virus 1, NL 4-3, MT4, 96 h
MT4 = experiment: Cytotoxicity against human MT4 cells; format: cell-based

Chain of CDK9/cyclin T1 (O60563 whole entry): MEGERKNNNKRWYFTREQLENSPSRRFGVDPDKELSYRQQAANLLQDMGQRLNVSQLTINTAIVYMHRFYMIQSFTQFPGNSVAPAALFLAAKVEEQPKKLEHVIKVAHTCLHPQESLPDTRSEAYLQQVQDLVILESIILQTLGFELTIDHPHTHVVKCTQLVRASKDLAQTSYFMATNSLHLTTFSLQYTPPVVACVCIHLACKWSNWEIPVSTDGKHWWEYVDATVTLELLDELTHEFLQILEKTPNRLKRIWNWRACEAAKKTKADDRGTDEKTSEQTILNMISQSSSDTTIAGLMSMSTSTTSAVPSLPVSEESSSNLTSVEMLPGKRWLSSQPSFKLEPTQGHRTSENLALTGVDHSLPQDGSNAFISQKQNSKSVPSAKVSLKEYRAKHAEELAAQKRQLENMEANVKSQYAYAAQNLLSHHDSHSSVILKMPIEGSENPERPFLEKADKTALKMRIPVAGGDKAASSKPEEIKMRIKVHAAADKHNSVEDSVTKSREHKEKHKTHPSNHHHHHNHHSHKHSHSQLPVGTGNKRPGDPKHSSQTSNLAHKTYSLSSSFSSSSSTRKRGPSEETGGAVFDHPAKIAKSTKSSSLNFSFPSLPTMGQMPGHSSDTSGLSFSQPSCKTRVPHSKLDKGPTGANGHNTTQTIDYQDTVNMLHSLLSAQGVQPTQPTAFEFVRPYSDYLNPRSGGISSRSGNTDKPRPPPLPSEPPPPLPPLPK
Chain of CDK9/cyclin T1 (P50750 whole entry): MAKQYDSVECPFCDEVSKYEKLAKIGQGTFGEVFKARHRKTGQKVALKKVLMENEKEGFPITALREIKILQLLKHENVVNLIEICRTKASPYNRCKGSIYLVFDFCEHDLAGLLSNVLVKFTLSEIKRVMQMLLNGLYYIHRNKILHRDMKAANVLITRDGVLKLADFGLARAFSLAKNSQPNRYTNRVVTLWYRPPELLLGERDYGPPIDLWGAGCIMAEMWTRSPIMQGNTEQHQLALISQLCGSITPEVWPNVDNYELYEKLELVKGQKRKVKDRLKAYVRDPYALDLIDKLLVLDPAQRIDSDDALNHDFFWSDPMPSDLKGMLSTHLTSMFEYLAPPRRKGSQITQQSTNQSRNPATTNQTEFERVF

| Structure (SMILES) | GI50 [1] | GI50 [2] | GI50 (A549) | IC50 [3] | IC50 (CDK9/cyclin T1) | selectivity ratio [4] | EC50 [5] | IC50 (MT4) |
| --- | --- | --- | --- | --- | --- | --- | --- | --- |
| O=C(Nc1cc(Cl)cc(Cl)c1)c1cccc(Nc2ncc(F)c(Nc3ccc(F)cc3)n2)c1 | 20.7 µM | 17.5 µM | 17.4 µM |  |  |  |  |  |
| Fc1cnc(Nc2cccc(N3CCOCC3)c2)nc1Nc1c(F)cccc1F | > 10 µM | 4.24 µM | 1.09 µM | 5.85 µM | 0.33 µM | 7.45 | 1.37 µM | 10.2 µM |
| O=C(Nc1ccc(C(F)(F)F)cc1)c1cccc(Nc2ncc(F)c(Nc3ccc(F)cc3)n2)c1 | > 10 µM | > 10 µM | > 10 µM |  |  |  |  |  |
| COc1ccc(NC(=O)c2cccc(Nc3ncc(F)c(Nc4ccc(F)cc4)n3)c2)cc1 | 15.7 µM | > 10 µM | 11 µM |  |  |  |  |  |
| CC(=O)N1CCCN(C(=O)c2cccc(Nc3ncc(F)c(Nc4ccc(F)cc4)n3)c2)CC1 | 16.7 µM | 15.7 µM | 9.96 µM | 60.6 µM | 15.6 µM | 2.18 | 7.08 µM |  |
| CN(C)c1ccc(C(=O)Nc2cccc(Nc3ncc(F)c(Nc4ccc(F)cc4)n3)c2)cc1 | > 10 µM | > 10 µM | > 10 µM |  |  |  |  |  |
| COc1ccc(N2CCN(C)CC2)cc1Nc1ncc(F)c(Nc2ccc(F)cc2)n1 | 0.91 µM | 0.91 µM | 1.13 µM | > 10 µM | > 10 µM |  |  |  |
| CN1CCC(C(=O)Nc2cccc(Nc3ncc(F)c(Nc4ccc(F)cc4)n3)c2)CC1 | 11.9 µM | 1.15 µM | 1.33 µM | 1.24 µM | 2.45 µM |  |  |  |
| CN1CCN(C(=O)c2cccc(Nc3ncc(F)c(Nc4ccc(F)cc4)n3)c2)CC1 | 12.3 µM | 10.9 µM | 9.07 µM | 22.1 µM | 11.3 µM |  |  |  |
| O=C(NCCO)c1cccc(Nc2ncc(F)c(Nc3ccc(F)cc3)n2)c1 | 21.4 µM | 13.4 µM | 11.8 µM |  |  |  |  |  |
| COc1cc(NC(=O)c2cccc(Nc3ncc(F)c(Nc4ccc(F)cc4)n3)c2)cc(OC)c1 | 12.7 µM | 13.7 µM | 13.8 µM |  |  |  |  |  |
| COc1ccc(N2CCOCC2)cc1Nc1ncc(F)c(Nc2ccc(F)cc2)n1 | > 10 µM | > 10 µM | 18.3 µM |  |  |  |  |  |
| COCC(=O)Nc1cccc(Nc2ncc(F)c(Nc3ccc(F)cc3)n2)c1 | 3.94 µM | 4.46 µM | 2.05 µM | 3.27 µM | 2.02 µM |  |  |  |
| O=C(Nc1ccc2c(c1)OCO2)c1cccc(Nc2ncc(F)c(Nc3ccc(F)cc3)n2)c1 | 12 µM | 11.6 µM | 12.9 µM |  |  |  |  |  |
| CS(=O)(=O)N1CCN(C(=O)c2cccc(Nc3ncc(F)c(Nc4ccc(F)cc4)n3)c2)CC1 | > 10 µM | 17.9 µM | 12.2 µM |  |  |  |  |  |
| O=C(Nc1cccc(Nc2ncc(F)c(Nc3ccc(F)cc3)n2)c1)c1ccncc1 | 4.57 µM | 4.33 µM | 1.65 µM | 15.3 µM | 2.57 µM |  |  |  |
| O=C(Nc1cccc(Nc2ncc(F)c(Nc3ccc(F)cc3)n2)c1)c1cccc([N+](=O)[O-])c1 | 11.3 µM | 12.6 µM | 7.25 µM |  |  |  |  |  |
| O=C(Nc1nccs1)c1cccc(Nc2ncc(F)c(Nc3ccc(F)cc3)n2)c1 | > 10 µM | > 10 µM | > 10 µM |  |  |  |  |  |
| CN(C)CCNC(=O)c1cccc(Nc2ncc(F)c(Nc3ccc(F)cc3)n2)c1 | 7.26 µM | 4.34 µM | 1.45 µM | 4.65 µM | 1.72 µM |  |  |  |
| O=C(c1cccc(Nc2ncc(F)c(Nc3ccc(F)cc3)n2)c1)N1CCCCC1 | 13.8 µM | 13 µM | 13.2 µM |  |  |  |  |  |
| Cn1ccnc1NC(=O)c1cccc(Nc2ncc(F)c(Nc3ccc(F)cc3)n2)c1 | 13.1 µM | 15.1 µM | 10.1 µM |  |  |  |  |  |
| O=C(Nc1cccc(Nc2ncc(F)c(Nc3ccc(F)cc3)n2)c1)c1cnccn1 | 20.1 µM | 26.4 µM | 10.3 µM |  |  |  |  |  |
| O=C(Nc1ccccn1)c1cccc(Nc2ncc(F)c(Nc3ccc(F)cc3)n2)c1 | 13.7 µM | 15.1 µM | 15.3 µM |  |  |  |  |  |
| Fc1cnc(Nc2cccc(N3CCOCC3)c2)nc1Nc1cc(Cl)cc(Cl)c1 | 22.5 µM | > 10 µM | 11.6 µM |  |  |  |  |  |
| O=C(Nc1ccc(N2CCOCC2)cc1)c1cccc(Nc2ncc(F)c(Nc3ccc(F)cc3)n2)c1 | > 10 µM | > 10 µM | > 10 µM |  |  |  |  |  |
| O=C(c1cccc(Nc2ncc(F)c(Nc3ccc(F)cc3)n2)c1)N1CCOCC1 | 13.1 µM | 11.9 µM | 11.2 µM |  |  |  |  |  |
| O=C(Nc1cccc(Nc2ncc(F)c(Nc3ccc(F)cc3)n2)c1)c1ccccc1 | > 10 µM | > 10 µM | 37.8 µM |  |  |  |  |  |
| Fc1cnc(Nc2cccc(N3CCOCC3)c2)nc1Nc1ccc(Cl)c(Cl)c1 | > 10 µM | > 10 µM | 12 µM |  |  |  |  |  |
| Fc1ccc(Nc2nc(Nc3cccc(N4CCOCC4)c3)ncc2F)cc1 | > 10 µM | > 10 µM | 3.83 µM |  |  |  |  |  |
| CN1CC[C@H](c2c(O)cc(O)c3c(=O)cc(-c4ccccc4Cl)oc23)[C@H](O)C1 [ALVOCIDIB] | 0.18 µM | 0.15 µM | 0.14 µM |  |  |  | 0.015 µM | 0.067 µM |
